One block for each molecule: values may come before it.
Key:
P-gp [1] = target: T1, P-gp (Homo sapiens, UniProt P08183); conditions: cited from earlier work
[2] = humans; ref Ulrich Elben, written communication, 2008; cited from earlier work
[3] = Tolerability of tariquidar in healthy volunteers; format: in vivo, human; conditions: 2 mg/kg BW i.v., 5 healthy male subjects
[4] = Tariquidar concentration in venous plasma by LC/MS; format: in vivo, human
[5] = Arterial blood and metabolite analysis of; format: in vivo, human; conditions: 2 mg/kg i.v.
P-gp [6] = target: T1, P-gp; experiment: Rhodamine-123 efflux assay in peripheral white blood cells; format: cell-based
Method in brief: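 Fresh whole blood (18 mL) was drawn from each of the 5 volunteers before dosing. Isolated white blood cells were incubated at 37°C with Rh-123 (0.2 μg/mL) and 10 dilutions of test compound in DMSO (final 0.01 nM–1 μM), in duplicate. Rh-123 accumulation (mean fluorescence per cell) was read by FACS. EC50 came from hyperbolic dose-response fits, given as mean±SD over the 5 donors.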

[7] = cited from earlier work
P-gp [8] = conditions: in vitro; cited from earlier work
P-gp [9] = conditions: rats, cited from earlier work
MRP1 = conditions: cited from earlier work
[10] = target: P-gp at the human blood-brain barrier (Homo sapiens, UniProt P08183)
Sequence of P-gp at the human blood-brain barrier (P08183 whole entry, the tested form may be a part): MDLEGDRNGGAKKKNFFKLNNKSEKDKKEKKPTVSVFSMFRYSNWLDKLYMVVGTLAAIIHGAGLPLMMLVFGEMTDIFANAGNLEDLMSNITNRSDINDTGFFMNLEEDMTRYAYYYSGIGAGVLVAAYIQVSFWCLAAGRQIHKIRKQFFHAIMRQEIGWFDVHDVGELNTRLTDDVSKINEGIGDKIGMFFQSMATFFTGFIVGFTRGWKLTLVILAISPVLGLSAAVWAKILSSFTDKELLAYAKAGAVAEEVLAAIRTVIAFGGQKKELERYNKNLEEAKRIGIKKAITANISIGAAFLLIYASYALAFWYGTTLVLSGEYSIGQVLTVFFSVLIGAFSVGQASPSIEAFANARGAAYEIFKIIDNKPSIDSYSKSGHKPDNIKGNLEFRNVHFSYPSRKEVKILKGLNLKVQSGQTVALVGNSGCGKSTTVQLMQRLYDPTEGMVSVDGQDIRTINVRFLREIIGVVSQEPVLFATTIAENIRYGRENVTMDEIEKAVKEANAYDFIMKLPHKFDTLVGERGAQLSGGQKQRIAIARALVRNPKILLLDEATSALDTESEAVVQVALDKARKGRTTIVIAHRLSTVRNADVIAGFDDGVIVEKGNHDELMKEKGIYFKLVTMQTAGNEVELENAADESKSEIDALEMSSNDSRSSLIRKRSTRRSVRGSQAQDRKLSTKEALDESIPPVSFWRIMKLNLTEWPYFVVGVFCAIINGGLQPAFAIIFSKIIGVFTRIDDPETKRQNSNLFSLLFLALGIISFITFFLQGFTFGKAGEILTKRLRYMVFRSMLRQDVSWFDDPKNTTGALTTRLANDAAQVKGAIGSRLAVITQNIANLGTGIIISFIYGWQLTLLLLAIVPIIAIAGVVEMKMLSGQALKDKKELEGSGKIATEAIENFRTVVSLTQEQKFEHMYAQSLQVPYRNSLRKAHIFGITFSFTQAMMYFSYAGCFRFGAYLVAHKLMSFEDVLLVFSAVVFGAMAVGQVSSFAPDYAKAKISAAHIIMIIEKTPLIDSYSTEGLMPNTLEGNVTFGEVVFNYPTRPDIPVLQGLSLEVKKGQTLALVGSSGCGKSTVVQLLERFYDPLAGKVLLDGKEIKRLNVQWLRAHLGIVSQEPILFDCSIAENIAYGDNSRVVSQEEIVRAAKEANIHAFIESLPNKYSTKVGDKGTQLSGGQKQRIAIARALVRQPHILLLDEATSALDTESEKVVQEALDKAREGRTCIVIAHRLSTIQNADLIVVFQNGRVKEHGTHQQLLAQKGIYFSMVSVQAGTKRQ

P-gp [11] = conditions: non-human primates, infusion of 20 mg/kg/2 hr; cited from earlier work

T1 sequence (P08183 whole entry): as the sequence (P08183 whole entry, the tested form may be a part) above

Compound: C=C[C@H]1C[N@@]2CC[C@H]1C[C@@H]2[C@@H](O)c1ccnc2ccc(OC)cc12 [quinidine]
- CNS pharmacologic effect of loperamide when inhibitor co-administered (P-gp [1]; 8 healthy volunteers): caused respiratory depression

- Plasma concentration of tariquidar during the second PET scan ([4]; 200-240 min after start of infusion, 2 mg/kg i.v., mean±SD): 490 ± 166 ng/mL
- Plasma concentration relative to EC50 for inhibition of Rh-123 efflux ([4]; at 24 h after tariquidar infusion): 424 fold
- Concentration of unbound tariquidar in plasma ([4]; at the time of the second scan, corrected for 99.5% protein binding): 2.45 ± 0.83 ng/mL
- Plasma concentration relative to EC50 for inhibition of Rh-123 efflux ([4]; during second PET scan): 980 fold
- concentration at 24 h ([4]; male, human, plasma, intravenous, 2 mg/kg): 212 ± 24 ng/mL
- Influence of tariquidar on the metabolism of (R)-11C-verapamil [5]: did not have significant influence
- EC50 (P-gp [6]): 0.773 nM
- Maximum increase of brain radioactivity versus baseline (t=40 min) ([10]; scan 1, at 5 min after end of tariquidar infusion (t=75 min), 2 mg/kg i.v.): +74%
- Increase of brain radioactivity versus baseline (t=40 min) ([10]; scan 1, at 35 min after end of tariquidar infusion (t=115 min), on average): +10%
Compound: COc1cc2c(cc1OC)CN(CCc1ccc(NC(=O)c3cc(OC)c(OC)cc3NC(=O)c3cnc4ccccc4c3)cc1)CC2 [tariquidar, Tariquidar]
- Binding to plasma proteins [2]: 99.5%
- Mild adverse events possibly related to study medication [3]: mild hypotension, headache and nausea, each in one patient and dizziness in 2 patients
- Tolerability [3]: well tolerated without occurrence of severe or serious adverse events
- Tariquidar-related material in plasma existing as unchanged parent compound ([7]; monkey plasma): > 95%
- Elimination half-life ([7]; monkey): 5 h
- Duration of P-gp inhibitory effect after removal from the incubation medium (P-gp [8]): up to 22 h
- Plasma tariquidar concentration at the time of the PET scan (P-gp [9]; 15 mg/kg): about 1,400 ng/mL
- Increase of (R)-11C-verapamil DVs (P-gp [9]; plasma tariquidar levels about 500 ng/mL): 3-4 fold
- Increase of the (R)-11C-verapamil DV (P-gp [9]; tariquidar 15 mg/kg): 12 fold
- Inhibition of MRP1 (MRP1): does not inhibit
- CNS activity of loperamide (reduction in pupil diameter) after inhibitor (P-gp [1]; humans, tariquidar 2 mg/kg BW): not affected

Compound: C/C=C/C[C@@H](C)C(=O)[C@H]1C(=O)N[C@@H](C(C)C)C(=O)N(C)CC(=O)N(C)[C@@H](CC(C)C)C(=O)N[C@@H](C(C)C)C(=O)N(C)[C@@H](CC(C)C)C(=O)N[C@@H](C)C(=O)N[C@H](C)C(=O)N(C)[C@@H](CC(C)C)C(=O)N(C)[C@@H](CC(C)C)C(=O)N(C)[C@@H](C(C)C)C(=O)N1C [valspodar]
- Increase of brain uptake of racemic 11C-verapamil (P-gp [11]): 4.61 fold

— paper PMC3690436 (Journal of nuclear medicine : official publication, Society …, 2009)
